ChEMBL document CHEMBL3352355, “Synthesis of novel polysubstituted (2SR,4RS)-2-heteroaryltetrahydro-1,4-epoxy-1-benzazepines and cis-2-heteroaryl-4-hydroxytetrahydro-1H-1-benzazepines as antiparasitic agents” (Eur J Med Chem, 2014)

Columns and labels:
[1] = Selectivity index, ratio of CC50 for African green monkey Vero cells to IC50 for epimastigote stage of Trypanosoma cruzi; assay type: functional
In short: (§1)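 Selectivity index was calculated as CC50 in Vero (T. cruzi) or THP-1 (L. infantum) cells divided by parasite IC50. Both values came from 72 h mammalian-cell MTT assays and the parasite assays; SI ≥ 3 was defined as parasite-selective.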

[2] = Cytotoxicity against human THP1 cells; assay type: cell-based; settings: THP-1 cells
In short: (§2)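 Vero monolayers or THP-1 cells (made adherent with 10 ng/mL PMA), in RPMI 1640 with 10% hiFCS, were exposed to compound (0.3–300 µg/mL) for 72 h at 37 °C, 5% CO2. Viability was measured by MTT, with formazan dissolved in DMSO and read at 580 nm. % cytotoxicity was calculated against untreated cells; CC50 came from sigmoidal regression, given as mean ± SD.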

[3] = Selectivity index, ratio of CC50 for human THP1 cells to IC50 for amastigote stage of Leishmania infantum; assay type: functional, THP-1; in short: as §1
[4] = system: Leishmania infantum; assay: Antiparasitic activity against promastigote stage of Leishmania infantum assessed as parasite growth inhibition after 72 hrs by hemocytometery
[5] = system: Trypanosoma cruzi; assay: Antiparasitic activity against epimastigote stage of Trypanosoma cruzi infected in Vero cells assessed as parasite growth inhibition […] by hemocytometery; assay type: functional, organism-based
In short: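 Exponential-phase T. cruzi Sylvio X10 epimastigotes (LIT medium with hiFCS) or L. (L.) infantum MHOM/BR/74/PP75 promastigotes (RPMI 1640, hemin, HEPES, 10% hiFCS) were exposed to threefold serial dilutions (0.3–300 µg/mL) for 72 h at 28 °C. Viable parasites were counted by hemocytometer with 0.25% eosin yellow. IC50 came from sigmoidal regression, given as mean ± SD.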

[6] = Cytotoxicity against African green monkey Vero cells; assay type: cell-based; settings: chlorocebus sabaeus; in short: as §2
[7] = system: Leishmania infantum; assay: Antiparasitic activity against amastigote stage of Leishmania infantum infected in THP1 cells assessed as parasite growth inhibition after 24 hrs by hemocytometery; assay type: functional, organism-based, THP-1; settings: Leishmania infantum, THP-1, 24 h; read-out: IC50
In short: (§3)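 Host cells were Vero for T. cruzi (infected with tissue-derived trypomastigotes) and THP-1 (PMA-transformed, 10 ng/mL) for L. (L.) infantum (infected with late-phase promastigotes), at 1:10 cell:parasite for 24 h. Serial dilutions were given as two doses, the second on day 3 with a medium change. Read-out was % infected cells on methanol-fixed, Giemsa-stained slides (300 cells). IC50 came from sigmoidal regression; experiments in duplicate, concentrations in triplicate.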

[8] = Selectivity index, ratio of CC50 for human THP1 cells to IC50 for promastigote stage of Leishmania infantum; assay type: functional, THP-1; in short: as §1
[9] = Selectivity index, ratio of CC50 for African green monkey Vero cells to IC50 for amastigote stage of Trypanosoma cruzi; assay type: functional; in short: as §1
[10] = system: Trypanosoma cruzi; assay: Antiparasitic activity against amastigote stage of Trypanosoma cruzi infected in Vero cells assessed as parasite growth inhibition after 24 hrs by hemocytometery; assay type: functional, organism-based; settings: Trypanosoma cruzi, Vero, 24 h; read-out: IC50; in short: as §3

| IC50 [5] | IC50 [10] | SMILES | Selectivity Index [1] | CC50 [2] | Selectivity Index [3] | IC50 [4] | CC50 [6] | IC50 [7] | Selectivity Index [8] | Selectivity Index [9] |
| --- | --- | --- | --- | --- | --- | --- | --- | --- | --- | --- |
| 104 µM | 103 µM | Fc1ccc2c(c1)C[C@@H]1C[C@@H](c3cccs3)N2O1 (racemic) | 13.5 | 991 µM | 5.6 | 11.5 µM | 1400 µM | 177 µM | 86.6 | 13.5 |
| 27.6 µM | 134 µM | Cc1ccsc1[C@@H]1C[C@H]2Cc3ccccc3N1O2 (racemic) | 16.4 | 377 µM | 1 | 56.6 µM | 453 µM | 368 µM | 6.7 | 3.4 |
| 166 µM | 319 µM | FC(F)(F)Oc1ccc2c(c1)C[C@@H]1C[C@@H](c3ccco3)N2O1 (racemic) | 0.6 | 319 µM | 1.9 | 16 µM | 93.4 µM | 172 µM | 19.9 | 0.3 |
